Values belong to the compound of their own block, whether it stands above or below them. Calls of active or inactive are those of the source. The calls are words filed in the database; no cut-off is given here.
Legend:
[1] = target: 5-hydroxytryptamine receptor 2A (Rattus norvegicus, UniProt P14842); assay: Displacement of [3H]ketanserin from 5HT2A receptor in CRL:CD(SD)BR-COBS rat cortex by scintillation spectrometry
[2] = Partition coefficient, log P of the compound; type: physicochemical; conditions: octanol/water
[3] = Lipophilicity, log D at pH 7.4; type: physicochemical; conditions: buffer
[4] = target: D(1A) dopamine receptor (Rattus norvegicus, UniProt P18901); assay: Displacement of [3H]SCH23390 from dopamine D1 receptor in CRL:CD(SD)BR-COBS rat striatum by scintillation spectrometry
[5] = target: Voltage-gated inwardly rectifying potassium channel KCNH2 (Homo sapiens, UniProt Q12809); assay: Binding affinity to human ERG expressed in HEK293 cells; type: cell-based
[6] = Displacement of [3H]mesulergine from 5HT2C receptor in CRL:(HA) BR albino guinea pig cortex by scintillation spectrometry; set-up: species or system Cavia porcellus
Procedure, shortened: (§1)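 Radioligand displacement binding gave Ki (nM). Each value is the mean of three determinations, with SD within 10% of the mean.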

[7] = target: D(2) dopamine receptor (Rattus norvegicus, UniProt P61169); assay: Displacement of [3H]spiperone from dopamine D2 receptor in CRL:CD(SD)BR-COBS rat striatum by scintillation spectrometry
[8] = target: T1, 5-hydroxytryptamine receptor 1A (Rattus norvegicus, UniProt P19327); assay: Displacement of [3H]8OH-DPAT from 5HT1A receptor in rat CRL:CD(SD)BR-COBS hippocampus by scintillation spectrometry; type: tissue-based; procedure, shortened: as §1
T1 sequence (P19327 whole entry): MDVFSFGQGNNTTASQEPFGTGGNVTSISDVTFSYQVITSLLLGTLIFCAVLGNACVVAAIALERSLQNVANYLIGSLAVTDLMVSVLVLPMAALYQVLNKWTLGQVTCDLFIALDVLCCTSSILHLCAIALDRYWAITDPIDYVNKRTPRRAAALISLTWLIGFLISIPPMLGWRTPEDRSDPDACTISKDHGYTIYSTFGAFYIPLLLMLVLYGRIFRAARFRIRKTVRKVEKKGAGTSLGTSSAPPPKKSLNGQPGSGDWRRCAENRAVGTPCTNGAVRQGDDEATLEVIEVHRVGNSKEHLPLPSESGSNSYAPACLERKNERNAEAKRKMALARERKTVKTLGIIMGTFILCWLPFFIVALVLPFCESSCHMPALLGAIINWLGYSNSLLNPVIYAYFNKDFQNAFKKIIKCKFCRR

[9] = tested on: Mus musculus; assay: Antipsychotic activity in NMRI mouse assessed as reduction in MK-801-induced locomotor activity at 10 mg/kg, ip administered 30 mins prior to testing measured for 60 mins; type: functional; conditions: route intraperitoneal
[10] = tested on: Mus musculus; assay: Antipsychotic activity in NMRI mouse assessed as reduction of PCP-induced locomotor activity at 10 mg/kg, ip administered 30 mins prior to testing measured for 60 mins; type: functional, organism-based; set-up: dose 10 mg/kg
[11] = AUC (0 to 6 hrs) in NMRI mouse at 3 mg/kg, ip; type: ADME, organism-based; set-up: time < 6 hr, dose 3 mg/kg, route intraperitoneal; conditions: plasma
Procedure, shortened: (§2)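 Mice received a single 3 mg/kg ip dose, and plasma concentrations were measured over time. […] Cmax, Tmax and T1/2 were taken from the plasma level profiles.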

[12] = Half life in NMRI mouse at 3 mg/kg, ip; type: ADME, organism-based; set-up: dose 3 mg/kg, route intraperitoneal; conditions: in vivo; procedure, shortened: as §2
[13] = tested on: Mus musculus; assay: Antipsychotic activity in NMRI mouse assessed as reduction in spontaneous exploratory locomotor activity at 30 mg/kg, ip administered 30 mins prior to testing measured for 60 mins; type: functional; conditions: route intraperitoneal
[14] = Tmax in NMRI mouse at 3 mg/kg, ip; type: ADME, organism-based; set-up: dose 3 mg/kg, route intraperitoneal; conditions: in vivo; procedure, shortened: as §2
[15] = Cmax in NMRI mouse at 3 mg/kg, ip; type: ADME, organism-based; set-up: dose 3 mg/kg, route intraperitoneal; conditions: in vivo; procedure, shortened: as §2
[16] = tested on: Mus musculus; assay: Antipsychotic activity in NMRI mouse assessed as inhibition of PCP-induced locomotor activity at 3 mg/kg, ip administered 30 mins prior to testing measured for 60 mins; type: functional, organism-based; set-up: dose 3 mg/kg
[17] = tested on: Mus musculus; assay: Antipsychotic activity in NMRI mouse assessed as increase of MK-801-induced locomotor activity at 1 mg/kg, ip administered 30 mins prior to testing measured for 60 mins; type: functional, organism-based; set-up: dose 1 mg/kg
[18] = tested on: Mus musculus; assay: Antipsychotic activity in NMRI mouse assessed as reduction in spontaneous exploratory locomotor activity at 10 mg/kg, ip administered 30 mins prior to testing measured for 60 mins; type: functional; conditions: route intraperitoneal
[19] = tested on: Mus musculus; assay: Antipsychotic activity in NMRI mouse assessed as reduction in MK-801-induced locomotor activity at 30 mg/kg, ip administered 30 mins prior to testing measured for 60 mins; type: functional; conditions: route intraperitoneal
[20] = tested on: Mus musculus; assay: Antipsychotic activity in ip dosed NMRI mouse assessed as reduction in spontaneous exploratory locomotor activity administered 30 mins prior to testing measured for 60 mins; type: functional
[21] = tested on: Mus musculus; assay: Antipsychotic activity in NMRI mouse assessed as increase of methamphetamine-induced locomotor activity at 0.3 mg/kg, ip administered 30 mins prior to testing measured for 60 mins; type: functional, organism-based; set-up: dose 0.3 mg/kg
[22] = tested on: Mus musculus; assay: Antipsychotic activity in NMRI mouse assessed as increase of spontaneous exploratory locomotor activity at 1 mg/kg, ip administered 30 mins prior to testing measured for 60 mins; type: functional
[23] = tested on: Mus musculus; assay: Antipsychotic activity in NMRI mouse assessed as reduction in methamphetamine-induced locomotor activity at > 30 mg/kg, ip administered 30 mins prior to testing measured for 60 mins; type: functional; conditions: route intraperitoneal

Chain of D(2) dopamine receptor (P61169 whole entry): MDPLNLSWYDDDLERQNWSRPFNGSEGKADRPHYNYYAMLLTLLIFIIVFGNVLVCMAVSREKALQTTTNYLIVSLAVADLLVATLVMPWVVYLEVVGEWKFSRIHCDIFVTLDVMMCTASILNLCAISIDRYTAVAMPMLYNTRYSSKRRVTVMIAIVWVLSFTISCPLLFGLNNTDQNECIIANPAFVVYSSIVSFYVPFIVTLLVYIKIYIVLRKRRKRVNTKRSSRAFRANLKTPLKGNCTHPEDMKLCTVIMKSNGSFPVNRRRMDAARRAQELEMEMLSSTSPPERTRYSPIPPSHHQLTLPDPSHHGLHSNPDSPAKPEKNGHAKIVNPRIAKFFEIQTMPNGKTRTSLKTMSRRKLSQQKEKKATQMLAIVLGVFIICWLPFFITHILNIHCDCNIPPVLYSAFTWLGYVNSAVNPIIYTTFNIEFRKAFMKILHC
Chain of Voltage-gated inwardly rectifying potassium channel KCNH2 (Q12809 whole entry): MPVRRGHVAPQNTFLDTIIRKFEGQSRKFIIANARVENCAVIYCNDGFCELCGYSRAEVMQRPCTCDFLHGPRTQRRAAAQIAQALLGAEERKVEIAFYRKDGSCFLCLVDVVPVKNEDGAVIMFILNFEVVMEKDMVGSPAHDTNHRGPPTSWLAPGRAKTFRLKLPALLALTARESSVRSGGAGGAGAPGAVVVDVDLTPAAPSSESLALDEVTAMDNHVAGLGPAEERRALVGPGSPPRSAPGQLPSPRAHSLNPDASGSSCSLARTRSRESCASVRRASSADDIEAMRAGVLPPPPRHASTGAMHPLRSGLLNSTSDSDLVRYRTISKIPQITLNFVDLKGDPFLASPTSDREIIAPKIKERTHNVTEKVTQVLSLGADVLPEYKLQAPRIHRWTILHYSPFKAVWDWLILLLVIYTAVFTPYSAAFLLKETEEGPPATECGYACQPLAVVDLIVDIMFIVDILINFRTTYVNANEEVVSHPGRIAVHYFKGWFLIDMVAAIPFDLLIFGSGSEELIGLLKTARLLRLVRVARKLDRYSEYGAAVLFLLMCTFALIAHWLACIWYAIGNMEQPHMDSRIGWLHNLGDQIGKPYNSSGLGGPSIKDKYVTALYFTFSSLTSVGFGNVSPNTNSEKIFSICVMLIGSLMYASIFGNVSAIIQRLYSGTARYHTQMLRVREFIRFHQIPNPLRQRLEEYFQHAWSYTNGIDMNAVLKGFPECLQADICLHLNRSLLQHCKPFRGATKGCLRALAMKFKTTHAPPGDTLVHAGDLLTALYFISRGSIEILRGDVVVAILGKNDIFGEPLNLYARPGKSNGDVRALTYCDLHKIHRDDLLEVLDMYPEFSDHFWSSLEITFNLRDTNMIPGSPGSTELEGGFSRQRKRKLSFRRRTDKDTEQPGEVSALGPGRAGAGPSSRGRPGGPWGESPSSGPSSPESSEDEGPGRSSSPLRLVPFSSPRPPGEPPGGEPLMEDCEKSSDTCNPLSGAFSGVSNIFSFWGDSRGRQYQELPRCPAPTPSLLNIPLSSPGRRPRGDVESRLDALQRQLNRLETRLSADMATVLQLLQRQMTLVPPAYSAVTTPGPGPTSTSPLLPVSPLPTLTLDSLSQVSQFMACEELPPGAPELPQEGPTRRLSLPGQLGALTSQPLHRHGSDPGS
Chain of 5-hydroxytryptamine receptor 2A (P14842 whole entry): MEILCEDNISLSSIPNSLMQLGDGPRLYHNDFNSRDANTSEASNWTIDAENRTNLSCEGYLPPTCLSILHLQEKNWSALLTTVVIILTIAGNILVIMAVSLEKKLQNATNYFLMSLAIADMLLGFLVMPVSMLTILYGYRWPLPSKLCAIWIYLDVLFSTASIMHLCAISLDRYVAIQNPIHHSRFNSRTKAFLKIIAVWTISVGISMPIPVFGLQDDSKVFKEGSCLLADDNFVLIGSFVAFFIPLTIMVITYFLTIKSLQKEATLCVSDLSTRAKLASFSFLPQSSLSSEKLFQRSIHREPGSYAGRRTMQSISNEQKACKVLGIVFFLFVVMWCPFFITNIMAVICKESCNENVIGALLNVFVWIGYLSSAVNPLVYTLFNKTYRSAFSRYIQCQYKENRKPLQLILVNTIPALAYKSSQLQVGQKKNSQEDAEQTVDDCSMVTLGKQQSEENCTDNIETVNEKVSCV
Chain of D(1A) dopamine receptor (P18901 whole entry): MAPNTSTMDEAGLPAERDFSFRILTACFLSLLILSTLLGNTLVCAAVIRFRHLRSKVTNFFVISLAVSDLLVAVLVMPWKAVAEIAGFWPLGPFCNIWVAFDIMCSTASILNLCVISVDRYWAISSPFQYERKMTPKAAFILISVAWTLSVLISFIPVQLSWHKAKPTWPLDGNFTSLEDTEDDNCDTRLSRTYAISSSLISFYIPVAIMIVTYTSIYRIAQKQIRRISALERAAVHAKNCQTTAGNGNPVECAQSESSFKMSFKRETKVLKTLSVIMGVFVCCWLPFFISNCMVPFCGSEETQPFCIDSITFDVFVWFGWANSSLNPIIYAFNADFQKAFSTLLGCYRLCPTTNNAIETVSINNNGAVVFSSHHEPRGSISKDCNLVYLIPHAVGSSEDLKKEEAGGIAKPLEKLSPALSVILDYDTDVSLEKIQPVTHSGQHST

Structure (SMILES): c1ccc(N2CCN(CCCCCCN3CCN(c4ccccn4)CC3)CC2)nc1
Activity [10]: Active
AUC(0-t) at 6 h [11]: 84 ng·h/mL
Ki [1]: 45 nM
logP [2]: 3.39
logD [3]: 1.33
Activity [13]: 30 mg/kg
Ki [4]: > 1000 nM
Ki [5]: > 10000 nM
Tmax [14]: 60 min
Cmax [15]: 26 ng/mL
Ki [6]: > 1000 nM
Ki [7]: 159 nM
Ki [8]: 16 nM
Activity [16]: Active

Structure (SMILES): Cc1cccc(N2CCN(CCCCCCN3CCN(c4ccccc4)CC3)CC2)c1
Activity [10]: Active
AUC(0-t) at 6 h [11]: 147 ng·h/mL
Ki [1]: 10 nM
logP [2]: 4.45
logD [3]: 3.53
Activity [13]: 30 mg/kg
Ki [4]: > 1000 nM
Ki [5]: 3800 nM
Tmax [14]: 30 min
Cmax [15]: 41 ng/mL
Ki [6]: 182 nM
Ki [7]: 20 nM
Ki [8]: 19 nM
Activity [16]: Active

Structure (SMILES): Cc1cccc(N2CCN(CCCCCCN3CCN(c4cccc(C)n4)CC3)CC2)c1
Activity [17]: Active
Activity [10]: Active
AUC(0-t) at 6 h [11]: 243 ng·h/mL
Ki [1]: 6 nM
logP [2]: 4.62
logD [3]: 2.46
Ki [4]: > 1000 nM
Tmax [14]: 120 min
Cmax [15]: 58 ng/mL
Ki [6]: 68 nM
Ki [7]: 33 nM
Ki [8]: 11 nM
Activity [16]: Active

Structure (SMILES): COc1cccc(N2CCN(CCCCCCN3CCN(c4cccc(Cl)c4)CC3)CC2)c1
Ki [1]: 7 nM
logP [2]: 4.7
logD [3]: 3.89
Ki [4]: > 1000 nM
Ki [5]: 1200 nM
Ki [6]: 92 nM
Ki [7]: 4 nM
Ki [8]: 1 nM

Structure (SMILES): O=C1CCc2ccc(OCCCCN3CCN(c4cccc(Cl)c4Cl)CC3)cc2N1 [ARIPIPRAZOLE]
Activity [10]: Active
ED50 [20]: 2.5 mg/kg
Activity [16]: Active

Structure (SMILES): Cc1cccc(N2CCN(CCCCCCN3CCN(c4ccccn4)CC3)CC2)c1
Activity [10]: Active
Activity [21]: Active
Ki [1]: 10 nM
logP [2]: 4.23
logD [3]: 2.72
Ki [4]: > 1000 nM
Ki [5]: 8700 nM
Ki [6]: 150 nM
Ki [7]: 44 nM
Ki [8]: 2 nM
Activity [16]: Active
Activity [22]: inactive

Structure (SMILES): Cc1cccc(N2CCN(CCCCNC(=O)c3cc4ccccc4o3)CC2)c1
Activity [10]: Active
AUC(0-t) at 6 h [11]: 128 ng·h/mL
Ki [4]: 263 nM
Tmax [14]: 30 min
Cmax [15]: 155 ng/mL
Ki [6]: 206 nM
Ki [7]: 4.5 nM
Activity [16]: Active

Structure (SMILES): O=C(CCCN1CCC(O)(c2ccc(Cl)cc2)CC1)c1ccc(F)cc1 [HALOPERIDOL]
Activity [10]: Active
ED50 [20]: 0.08 mg/kg
Activity [16]: Active

Structure (SMILES): c1ccc(N2CCN(CCCCCCN3CCN(c4ccccc4)CC3)CC2)cc1
Activity [10]: Active
Activity [18]: 10 mg/kg
AUC(0-t) at 6 h [11]: 198 ng·h/mL
Ki [1]: 31 nM
logP [2]: 3.83
logD [3]: 2.96
Ki [4]: > 1000 nM
Ki [5]: 8000 nM
Tmax [14]: 30 min
Cmax [15]: 71 ng/mL
Ki [6]: > 1000 nM
Ki [7]: 1 nM
Ki [8]: 3 nM
Activity [16]: Active
Activity [23]: >30 mg/kg

Structure (SMILES): Cc1cccc(N2CCN(CCCCCCN3CCN(c4cccc(C)c4)CC3)CC2)c1
Ki [1]: 20 nM
logP [2]: 5
logD [3]: 4.03
Ki [4]: > 1000 nM
Ki [5]: 2200 nM
Ki [6]: 120 nM
Ki [7]: 70 nM
Ki [8]: 48 nM

Structure (SMILES): COc1cccc(N2CCN(CCCCCCN3CCN(c4cccc(OC)c4)CC3)CC2)c1
Ki [1]: 28 nM
logP [2]: 4.19
logD [3]: 3.25
Ki [4]: > 1000 nM
Ki [5]: 2400 nM
Ki [6]: 303 nM
Ki [7]: 27 nM
Ki [8]: 8 nM

Further lines, with some results ahead:

Ki [1]: 98 nM
logP [2]: 5.35
logD [3]: 4.58
Ki [4]: > 1000 nM
Ki [6]: 504 nM
Ki [7]: 11 nM
Ki [8]: 16 nM
Structure (SMILES): Clc1cccc(N2CCN(CCCCCCN3CCN(c4cccc(Cl)c4)CC3)CC2)c1
Ki [5]: 300 nM

AUC(0-t) at 6 h [11]: 362 ng·h/mL
half-life [12]: 150 min
Ki [1]: 25 nM
logP [2]: 3.99
logD [3]: 1.89
Ki [4]: > 1000 nM
Tmax [14]: 18 min
Cmax [15]: 121 ng/mL
Ki [6]: 309 nM
Ki [7]: 24 nM
Ki [8]: 8 nM
Structure (SMILES): Cc1cccc(N2CCN(CCCCCCN3CCN(c4ccccc4)CC3)CC2)n1
Activity [9]: 10 mg/kg
Activity [10]: Active
Activity [13]: 30 mg/kg
Activity [16]: Active

AUC(0-t) at 6 h [11]: 58 ng·h/mL
Ki [1]: 39 nM
logP [2]: 3.61
logD [3]: 2.14
Ki [4]: > 1000 nM
Tmax [14]: 60 min
Cmax [15]: 50 ng/mL
Ki [6]: > 1000 nM
Ki [7]: 34 nM
Ki [8]: 30 nM
Structure (SMILES): c1ccc(N2CCN(CCCCCCN3CCN(c4ccccn4)CC3)CC2)cc1
Activity [10]: Active
Activity [18]: 10 mg/kg
Activity [19]: 30 mg/kg
Ki [5]: 13000 nM
Activity [16]: Active

logP [2]: 6.23
logD [3]: 3.67
Structure (SMILES): Cc1cccc(N2CCN(CCCCCCN3CCN(c4ccnc5ccccc45)CC3)CC2)c1
Ki [5]: 900 nM

Ki [1]: 34 nM
logP [2]: 5.61
logD [3]: 3.1
Ki [4]: > 1000 nM
Ki [6]: > 1000 nM
Ki [7]: 41 nM
Ki [8]: 49 nM
Structure (SMILES): c1ccc(N2CCN(CCCCCCN3CCN(c4ccnc5ccccc45)CC3)CC2)cc1
Ki [5]: 3800 nM
